Reference: ChEMBL document CHEMBL4017508, “Design, Synthesis, and Biological Evaluation of Novel Type I1/2 p38α MAP Kinase Inhibitors with Excellent Selectivity, High Potency, and Prolonged Target Residence Time by Interfering with the R-Spine” (J Med Chem, 2017)

tested on: Liver; assay: Drug metabolism in rat liver microsomes assessed as metabolite formation after 180 mins in presence of NADPH by LC-MS analysis; type: ADME, microsome; conditions: 3 h
Procedure, shortened: (§1)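 Incubation with rat liver microsomes for 180 min, run in triplicate; mean ± standard deviation reported. Parent decrease and percentage of formed metabolites were followed by LC-MS. Samples were dissolved in MeOH and separated on a C18 core-shell column at 20 °C. The gradient ran from 5 to 100% acetonitrile against water, both with 0.1% formic acid, at 500 μL/min. Detection used ESI+.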

Compound	Drug metabolism
O=C(NCC(O)CO)c1ccc2c(c1)C(=O)c1ccc(Nc3ccc(F)c(NC(=O)C4CC4)c3)cc1CC2 (configuration not stated)	Metabolite_Notdetected

tested on: not listed separately; assay: Metabolic stability in rat liver microsomes after 180 mins in presence of NADPH by LC-MS analysis; type: ADME, microsome; conditions: read-out: Stability; procedure, shortened: as §1

Compound	remaining at 3 h [%]
CNC(=O)c1ccc2c(c1)C(=O)c1ccc(Nc3cccc(C(=O)NC4CC4)c3F)cc1CC2	61.6
CNC(=O)c1ccc2c(c1)C(=O)c1ccc(Nc3ccc(F)c(NC(=O)C4CC4)c3)cc1CC2	79.5
O=C(NCC(O)CO)c1ccc2c(c1)C(=O)c1ccc(Nc3cc(NC(=O)c4cccs4)c(F)cc3F)cc1CC2 (configuration not stated)	76.6
O=C(NCC(O)CO)c1ccc2c(c1)C(=O)c1ccc(Nc3ccc(F)c(NC(=O)C4CC4)c3)cc1CC2 (configuration not stated)	95.2
O=C(NCC(O)CO)c1ccc2c(c1)C(=O)c1ccc(Nc3cc(NC(=O)c4cccs4)c(F)cc3F)cc1OC2 (configuration not stated)	48.7
O=C(NCCO)c1ccc2c(c1)C(=O)c1ccc(Nc3cc(NC(=O)c4cccs4)c(F)cc3F)cc1CC2	66.9

Next, values leading:

remaining at 3 h [%]	Compound
66.7	O=C(NCCN1CCOCC1)c1ccc2c(c1)C(=O)c1ccc(Nc3cc(NC(=O)c4cccs4)c(F)cc3F)cc1CC2
65.6	CNC(=O)c1ccc2c(c1)C(=O)c1ccc(Nc3ccc(F)c(NC(=O)c4ccccc4)c3)cc1CC2
14.8	O=C(NCCN1CCOCC1)c1ccc2c(c1)C(=O)c1ccc(Nc3ccc(F)c(NC(=O)c4ccccc4)c3)cc1OC2
57.1	O=C(NCCN1CCOCC1)c1ccc2c(c1)C(=O)c1ccc(Nc3ccc(F)c(NC(=O)c4cccs4)c3)cc1CC2
40.6	O=C(NCCN1CCOCC1)c1ccc2c(c1)C(=O)c1ccc(Nc3ccc(F)c(NC(=O)c4ccccc4)c3)cc1CC2 [FS-694]
